From ChEMBL document CHEMBL1153840, “Targeting of the Brucella suis virulence factor histidinol dehydrogenase by histidinol analogues results in inhibition of intramacrophagic multiplication of the pathogen” (Antimicrob Agents Chemother, 2007) come the findings set out here.

What is called IC50 is the concentration that inhibits the measured activity by half. Higher therefore signals a need for much substance.

The source made the active and inactive calls. The rule behind the calls is not given here.

One series deals with THP-1. Nature of the series: Toxicity against human THP1 cells at 25 uM after 48 hrs by trypan blue exclusion method. Format: cell-based. To be noted: thp-1, 48 h. An outline of the steps:
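Infected THP1 macrophage-like cells are stained with trypan blue at 48 h postinfection, at the drug concentrations used in the intracellular assay.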

For series [1], the system named is Brucella suis. Kind of series: Antibacterial activity against Brucella suis 1330 in minimal medium at 100 uM after 96 hrs. Format: functional, organism-based.
For series [2], the system named is Brucella suis. Nature of the series: Antibacterial activity against Brucella suis 1330 in minimal medium after 96 hrs. The format is functional, organism-based.
For series [3], the system named is Brucella suis. Nature of the series: Antibacterial activity against Brucella suis 1330 assessed as reduction in bacterial growth in minimal medium after 96 hrs relative to control. The format is functional.
Series [4] has as its system Brucella suis. Nature of the series: Antibacterial activity against Brucella suis 1330 assessed as reduction in bacterial intramacrophagic multiplication in human THP1 cells at 25 uM treated 90 mins postinfection measured 24 hrs postinfection relative to control. Format: functional, THP-1.
The target of another series is T1, Histidinol dehydrogenase (Brucella suis biovar 1 (strain 1330), UniProt Q8G2R2).
T1 sequence (Q8G2R2 whole entry): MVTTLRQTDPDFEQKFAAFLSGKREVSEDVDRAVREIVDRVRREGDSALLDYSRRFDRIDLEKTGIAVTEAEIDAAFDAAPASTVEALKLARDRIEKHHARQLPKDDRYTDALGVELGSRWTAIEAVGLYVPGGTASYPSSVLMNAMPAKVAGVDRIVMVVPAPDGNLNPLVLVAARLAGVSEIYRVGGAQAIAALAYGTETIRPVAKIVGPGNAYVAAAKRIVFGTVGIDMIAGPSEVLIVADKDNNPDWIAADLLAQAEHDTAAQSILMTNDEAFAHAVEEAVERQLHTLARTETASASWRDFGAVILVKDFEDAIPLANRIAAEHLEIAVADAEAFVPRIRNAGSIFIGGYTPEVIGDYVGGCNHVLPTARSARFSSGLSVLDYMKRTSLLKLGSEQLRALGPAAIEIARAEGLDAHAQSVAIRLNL
Kind of series: Inhibition of Brucella suis histidinol dehydrogenase.

For series [5], the system named is Brucella suis. Nature of the series: Inhibition of intracellular replication of Brucella suis 1330 in human THP1 cells assessed as reduction in number of viable intracellular bacteria at 25 uM treated 90 mins postinfection measured 24 hrs postinfection relative to control. The format is functional, organism-based. Conditions: THP-1.
Series [6] has as its system Brucella suis. Kind of series: Growth inhibition of Brucella suis 1330 in minimal medium devoid of 1 mM histidine at 100 uM after 96 hrs. Format: functional, organism-based.
Series [7] has as its system Brucella suis. Kind of series: Growth inhibition of Brucella suis 1330 in minimal medium containing 1 mM histidine at 100 uM after 96 hrs. The format is functional, organism-based.

With `Cl.Cl.N[C@@H](Cc1c[nH]cn1)C(=O)Cc1ccc(Cl)cc1`, the Activity result in the series on THP-1 is on record as “Non-toxic”. For the same compound, the inhibition entry in the series on Brucella suis [1] was “Active”. The inhibition entry with Brucella suis [2] was “Dose-dependent effect”. In addition, the entries for the “fold change (FC)” value in the series with Brucella suis [3] and in the series on Brucella suis [4] were 12 and 50, respectively. At Histidinol dehydrogenase, this compound showed an IC50 of 6 nM. Further, the outcome in the series with Brucella suis [5] was Active.

For `Cl.Cl.N[C@@H](Cc1c[nH]cn1)C(=O)Cc1ccc(Oc2ccccc2)cc1`, the “fold change (FC)” value in the series on Brucella suis [3] is recorded as 12. The compound also gave a concentration for half-maximal inhibition (IC50) at Histidinol dehydrogenase of 6 nM.

For the compound `Cc1ccc(CC(=O)[C@@H](N)Cc2c[nH]cn2)cc1.Cl.Cl`, in the series with Brucella suis [3], the “fold change (FC)” value amounted to 12. In addition, at Histidinol dehydrogenase, the IC50 came to 6 nM.

Turning to `Cl.Cl.N[C@@H](Cc1c[nH]cn1)C(=O)Cc1ccc(F)cc1`, the inhibition result in the series on Brucella suis [1] was “Active”. Also, in the series with Brucella suis [3], the “fold change (FC)” value is recorded as 12. The same compound returned a concentration for half-maximal inhibition (IC50) against Histidinol dehydrogenase of 6 nM.

For `Cl.Cl.N[C@@H](Cc1c[nH]cn1)C(=O)Cc1ccc2c(c1)OCO2`, the “fold change (FC)” value in the series on Brucella suis [3] is recorded as 12. This compound also displayed an IC50 at Histidinol dehydrogenase of 6 nM.

In the case of `Cl.Cl.N[C@@H](Cc1c[nH]cn1)C(=O)Cc1ccc(-c2ccccc2)cc1`, the result with Brucella suis [6] and in the series with Brucella suis [5] was Active. For the same compound, the Activity entry in the series on THP-1 is “Non-toxic”. Moreover, the inhibition result in the series with Brucella suis [1] is “Active”. Moreover, the inhibition result in the series on Brucella suis [2] is “Dose-dependent effect”. The “fold change (FC)” value was determined as 12 in the series with Brucella suis [3] and 50 in the series on Brucella suis [4]. The same compound registered a 50% inhibitory concentration (IC50) against Histidinol dehydrogenase of 6 nM. Also, the outcome in the series with Brucella suis [7] was inactive.

As for `Cl.Cl.N[C@@H](Cc1c[nH]cn1)C(=O)Cc1ccc(Br)cc1`, in the series with THP-1, the Activity entry is on record as “Non-toxic”. Also, the inhibition result with Brucella suis [1] is “Active”. Further, the inhibition entry in the series on Brucella suis [2] was “Dose-dependent effect”. Also, the “fold change (FC)” value in the series with Brucella suis [3] was 12; with Brucella suis [4] it was 50. Also, the result in the series on Brucella suis [5] was Active.

`Cl.Cl.N[C@@H](Cc1c[nH]cn1)C(=O)Cc1ccc(F)cc1F`: the “fold change (FC)” value with Brucella suis [3] is given as 12. This compound showed an IC50 on Histidinol dehydrogenase of 6 nM.

Consider `Cl.Cl.N[C@@H](Cc1c[nH]cn1)C(=O)Cc1c(F)c(F)c(F)c(F)c1F`, for which, in the series with Brucella suis [3], the “fold change (FC)” value worked out at 12. Also, the half-maximal inhibitory concentration (IC50) on Histidinol dehydrogenase was determined as 6 nM.

`Cl.Cl.N[C@@H](Cc1c[nH]cn1)C(=O)Cc1ccc(Cl)c(Cl)c1`: the “fold change (FC)” value in the series with Brucella suis [3] was determined as 12. At Histidinol dehydrogenase, this compound registered an IC50 of 6 nM.

In the case of `Cl.Cl.N[C@@H](Cc1c[nH]cn1)C(=O)Cc1ccccc1`, in the series with Brucella suis [3], the “fold change (FC)” value is 12. 6 nM corresponded to half-maximal inhibition at Histidinol dehydrogenase (IC50).

As for `Cl.Cl.N[C@@H](Cc1c[nH]cn1)C(=O)Cc1cccc2ccccc12`, the “fold change (FC)” value in the series on Brucella suis [3] is given as 12. In addition, on Histidinol dehydrogenase, the IC50 was 6 nM.

Turning to `Cl.Cl.N[C@@H](Cc1c[nH]cn1)C(=O)Cc1ccc(OCc2ccccc2)cc1`, the “fold change (FC)” value in the series with Brucella suis [3] is 12. In the series with Brucella suis [5], the outcome was Active.

Regarding `COc1ccc(CC(=O)[C@@H](N)Cc2c[nH]cn2)cc1.Cl.Cl`, the “fold change (FC)” value in the series on Brucella suis [3] amounted to 12. Besides, on Histidinol dehydrogenase, the IC50 is 6 nM.

On to `Cl.Cl.N[C@@H](Cc1c[nH]cn1)C(=O)Cc1ccc2ccccc2c1`, for which the Activity entry with THP-1 is listed as “Non-toxic”. Besides, the inhibition entry in the series with Brucella suis [1] was “Active”. Also, the inhibition entry in the series with Brucella suis [2] is “Dose-dependent effect”. Moreover, the figures for the “fold change (FC)” value in the series with Brucella suis [3] and with Brucella suis [4] were 12 and 50, respectively. In addition, at Histidinol dehydrogenase, half-maximal inhibition (IC50) was put at 6 nM. Further, the result with Brucella suis [5] was Active.
